Results published in ChEMBL document CHEMBL1926642, “Relevance of the C-5 position to schweinfurthin induced cytotoxicity” (2011).

Key:
Assay type in all cases: functional
OVCAR-3 = experiment: Growth inhibition of human OVCAR3 cells after 48 hrs by sulforhodamine B assay; settings: OVCAR-3, 48 h
NCI-H522 = experiment: Growth inhibition of human NCI-H522 cells after 48 hrs by sulforhodamine B assay; settings: NCI-H522, 48 h
SK-MEL-2 = experiment: Growth inhibition of human SK-MEL-2 cells after 48 hrs by sulforhodamine B assay; settings: SK-MEL-2, 48 h
LOX IMVI = experiment: Growth inhibition of human LOXIMVI cells after 48 hrs by sulforhodamine B assay
A549 = experiment: Growth inhibition of human A549 cells after 48 hrs by sulforhodamine B assay; settings: A549, 48 h
RPMI-8226 = experiment: Growth inhibition of human RPMI8226 cells after 48 hrs by sulforhodamine B assay; settings: RPMI-8226, 48 h
SK-OV-3 = experiment: Growth inhibition of human SKOV3 cells after 48 hrs by sulforhodamine B assay; settings: SK-OV-3, 48 h
EKVX = experiment: Growth inhibition of human EKVX cells after 48 hrs by sulforhodamine B assay
CAKI-1 = experiment: Growth inhibition of human Caki1 cells after 48 hrs by sulforhodamine B assay; settings: CAKI-1, 48 h
SW-620 = experiment: Growth inhibition of human SW620 cells after 48 hrs by sulforhodamine B assay; settings: SW-620, 48 h
U-251 = experiment: Growth inhibition of human U251 cells after 48 hrs by sulforhodamine B assay; settings: U-251, 48 h
[1] = Growth inhibition of human Hs 578T cells after 48 hrs by sulforhodamine B assay
OVCAR-4 = experiment: Growth inhibition of human OVCAR4 cells after 48 hrs by sulforhodamine B assay; settings: OVCAR-4, 48 h
CCRF-CEM = experiment: Growth inhibition of human CCRF-CEM cells after 48 hrs by sulforhodamine B assay
RXF 393 = experiment: Growth inhibition of human RXF393 cells after 48 hrs by sulforhodamine B assay; settings: RXF 393, 48 h
OVCAR-5 = experiment: Growth inhibition of human OVCAR5 cells after 48 hrs by sulforhodamine B assay; settings: OVCAR-5, 48 h
HCC 2998 = experiment: Growth inhibition of human HCC2998 cells after 48 hrs by sulforhodamine B assay; settings: HCC 2998, 48 h
HCT-116 = experiment: Growth inhibition of human HCT116 cells after 48 hrs by sulforhodamine B assay; settings: HCT-116, 48 h
OVCAR-8 = experiment: Growth inhibition of human OVCAR8 cells after 48 hrs by sulforhodamine B assay; settings: OVCAR-8, 48 h
MDA-MB-231 = experiment: Growth inhibition of human MDA-MB-231/ATCC cells after 48 hrs by sulforhodamine B assay; settings: MDA-MB-231, 48 h
A498 = experiment: Growth inhibition of human A498 cells after 48 hrs by sulforhodamine B assay; settings: A498, 48 h
SNB-19 = experiment: Growth inhibition of human SNB19 cells after 48 hrs by sulforhodamine B assay; settings: SNB-19, 48 h
SK-MEL-5 = experiment: Growth inhibition of human SK-MEL-5 cells after 48 hrs by sulforhodamine B assay; settings: SK-MEL-5, 48 h
SF-539 = experiment: Growth inhibition of human SF539 cells after 48 hrs by sulforhodamine B assay; settings: SF-539, 48 h
MDA-MB-435 = experiment: Growth inhibition of human MDA-MB-435 cells after 48 hrs by sulforhodamine B assay; settings: MDA-MB-435, 48 h
SF-268 = experiment: Growth inhibition of human SF268 cells after 48 hrs by sulforhodamine B assay; settings: SF-268, 48 h
BT-549 = experiment: Growth inhibition of human BT549 cells after 48 hrs by sulforhodamine B assay; settings: BT-549, 48 h
IGROV-1 = experiment: Growth inhibition of human IGROV1 cells after 48 hrs by sulforhodamine B assay; settings: IGROV-1, 48 h
SK-MEL-28 = experiment: Growth inhibition of human SK-MEL-28 cells after 48 hrs by sulforhodamine B assay; settings: SK-MEL-28, 48 h
NCI-H23 = experiment: Growth inhibition of human NCI-H23 cells after 48 hrs by sulforhodamine B assay; settings: NCI-H23, 48 h
HL-60(TB) = experiment: Growth inhibition of human HL-60(TB) cells after 48 hrs by sulforhodamine B assay; settings: HL-60, 48 h
Method in brief: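 Run in the NCI 60 cell-line screen as the full 5-dose assay that follows initial single-dose testing; GI50 is read from the dose series.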

[2] = read-out: pLC50 (the source's name) (converted)

COc1cc(/C=C/c2cc3c(c(SC)c2)O[C@]2(C)CC[C@@H](O)C(C)(C)[C@H]2C3)cc(O)c1C/C=C(\C)CCC=C(C)C
GI50 (OVCAR-3): 5.89 µM
LC50 (OVCAR-3): 43.7 µM
TGI (OVCAR-3; read-out: pTGI (converted)): 18.2 µM
GI50 (NCI-H522): 12 µM
LC50 (NCI-H522): 93.3 µM
TGI (NCI-H522; read-out: pTGI (converted)): 33.1 µM
GI50 (SK-MEL-2): 12.6 µM
LC50 (SK-MEL-2): 69.2 µM
TGI (SK-MEL-2; read-out: pTGI (converted)): 29.5 µM
GI50 (LOX IMVI): 4.37 µM
LC50 (LOX IMVI): 47.9 µM
TGI (LOX IMVI; read-out: pTGI (converted)): 13.2 µM
LC50 (A549): > 100 µM
GI50 (A549; read-out: GI50): 6.03 µM
GI50 (A549; read-out: pGI50 (converted)): 6.03 µM
TGI (A549; read-out: pTGI (converted)): 52.5 µM
GI50 (RPMI-8226): 2.34 µM
LC50 (RPMI-8226): > 100 µM
TGI (RPMI-8226; read-out: pTGI (converted)): 8.91 µM
GI50 (SK-OV-3): 7.94 µM
LC50 (SK-OV-3): > 100 µM
TGI (SK-OV-3; read-out: pTGI (converted)): 43.7 µM
GI50 (EKVX): 40.7 µM
LC50 (50% lethal concentration) (EKVX): > 100 µM
TGI (EKVX; read-out: pTGI (converted)): > 100 µM
GI50 (CAKI-1): 27.5 µM
LC50 (CAKI-1): > 100 µM
TGI (CAKI-1; read-out: pTGI (converted)): > 100 µM
GI50 (SW-620): 6.76 µM
LC50 (SW-620): 50.1 µM
TGI (SW-620; read-out: pTGI (converted)): 20.9 µM
GI50 (U-251): 5.01 µM
LC50 (U-251): 85.1 µM
TGI (U-251; read-out: pTGI (converted)): 24 µM
GI50 [1]: 2.4 µM
CC50 [1, 2]: > 100 µM
TGI ([1]; read-out: pTGI (converted)): 19.5 µM
GI50 (OVCAR-4): 23.4 µM
LC50 (OVCAR-4): > 100 µM
TGI (OVCAR-4; read-out: pTGI (converted)): > 100 µM
GI50 (CCRF-CEM): 5.62 µM
LC50 (CCRF-CEM): > 100 µM
TGI (CCRF-CEM; read-out: pTGI (converted)): > 100 µM
GI50 (RXF 393): 1.55 µM
LC50 (50% lethal concentration) (RXF 393): 17.8 µM
TGI (RXF 393; read-out: pTGI (converted)): 4.47 µM
GI50 (OVCAR-5): 22.9 µM
LC50 (OVCAR-5): > 100 µM
TGI (OVCAR-5; read-out: pTGI (converted)): 57.5 µM
GI50 (HCC 2998): 12 µM
LC50 (HCC 2998): > 100 µM
TGI (HCC 2998; read-out: pTGI (converted)): 38.9 µM
GI50 (HCT-116): 6.46 µM
LC50 (HCT-116): 53.7 µM
TGI (HCT-116; read-out: pTGI (converted)): 20.9 µM
GI50 (OVCAR-8): 14.8 µM
LC50 (OVCAR-8): > 100 µM
TGI (OVCAR-8; read-out: pTGI (converted)): 41.7 µM
GI50 (MDA-MB-231): 3.39 µM
CC50 (MDA-MB-231; [2]): 56.2 µM
TGI (MDA-MB-231; read-out: pTGI (converted)): 14.5 µM
GI50 (A498): 4.57 µM
LC50 (A498): 67.6 µM
TGI (A498; read-out: pTGI (converted)): 22.4 µM
GI50 (SNB-19): 28.2 µM
LC50 (SNB-19): > 100 µM
TGI (SNB-19; read-out: pTGI (converted)): > 100 µM
GI50 (SK-MEL-5): 9.77 µM
LC50 (SK-MEL-5): 55 µM
TGI (SK-MEL-5; read-out: pTGI (converted)): 23.4 µM
GI50 (SF-539): 3.98 µM
LC50 (SF-539): > 100 µM
TGI (SF-539; read-out: pTGI (converted)): 41.7 µM
GI50 (MDA-MB-435): 12.9 µM
LC50 (MDA-MB-435): > 100 µM
TGI (MDA-MB-435; read-out: pTGI (converted)): 74.1 µM
GI50 (SF-268): 7.41 µM
LC50 (SF-268): > 100 µM
TGI (SF-268; read-out: pTGI (converted)): 61.7 µM
GI50 (BT-549): 18.6 µM
LC50 (BT-549): > 100 µM
TGI (BT-549; read-out: pTGI (converted)): > 100 µM
GI50 (IGROV-1): 39.8 µM
LC50 (IGROV-1): > 100 µM
TGI (IGROV-1; read-out: pTGI (converted)): > 100 µM
GI50 (SK-MEL-28): 12.3 µM
CC50 (SK-MEL-28; [2]): > 100 µM
TGI (SK-MEL-28; read-out: pTGI (converted)): 34.7 µM
GI50 (NCI-H23): 11.5 µM
LC50 (NCI-H23): > 100 µM
TGI (NCI-H23; read-out: pTGI (converted)): 36.3 µM
GI50 (HL-60(TB)): 5.13 µM
CC50 (HL-60(TB); [2]): > 100 µM
TGI (HL-60(TB); read-out: pTGI (converted)): 36.3 µM
